Screening results as filed in PubChem.
The list is not random: actives were taken first. Their share in the collection is about 1.1%.
Avidin bead fluor – avidin bead compound fluorescence profile; Avidin beads, compound fluorescence 488/530 nm, flow cytometry; hits give high values; fluorescence (KMESF) at 10 µM; actives 0.38% (n = 220,000); in the data active = fluorescence above about 47
Pemphigus Ab inh – blocks pemphigus antibody binding to human desmoglein-3; actives 0.48% (n = 310,000); DSG3-coupled beads, scFv-anti-DSG3-GFP binding, flow cytometry; hits give low values; P32926; binding (percent of control), % at 10 µM; AID 588358;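 active = binding more than 3 SD below its plate's average and above zero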;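 also: hits lower antibody fragment binding to DSG3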
Target sequence (P32926 whole entry, looked up, the tested form may be a part): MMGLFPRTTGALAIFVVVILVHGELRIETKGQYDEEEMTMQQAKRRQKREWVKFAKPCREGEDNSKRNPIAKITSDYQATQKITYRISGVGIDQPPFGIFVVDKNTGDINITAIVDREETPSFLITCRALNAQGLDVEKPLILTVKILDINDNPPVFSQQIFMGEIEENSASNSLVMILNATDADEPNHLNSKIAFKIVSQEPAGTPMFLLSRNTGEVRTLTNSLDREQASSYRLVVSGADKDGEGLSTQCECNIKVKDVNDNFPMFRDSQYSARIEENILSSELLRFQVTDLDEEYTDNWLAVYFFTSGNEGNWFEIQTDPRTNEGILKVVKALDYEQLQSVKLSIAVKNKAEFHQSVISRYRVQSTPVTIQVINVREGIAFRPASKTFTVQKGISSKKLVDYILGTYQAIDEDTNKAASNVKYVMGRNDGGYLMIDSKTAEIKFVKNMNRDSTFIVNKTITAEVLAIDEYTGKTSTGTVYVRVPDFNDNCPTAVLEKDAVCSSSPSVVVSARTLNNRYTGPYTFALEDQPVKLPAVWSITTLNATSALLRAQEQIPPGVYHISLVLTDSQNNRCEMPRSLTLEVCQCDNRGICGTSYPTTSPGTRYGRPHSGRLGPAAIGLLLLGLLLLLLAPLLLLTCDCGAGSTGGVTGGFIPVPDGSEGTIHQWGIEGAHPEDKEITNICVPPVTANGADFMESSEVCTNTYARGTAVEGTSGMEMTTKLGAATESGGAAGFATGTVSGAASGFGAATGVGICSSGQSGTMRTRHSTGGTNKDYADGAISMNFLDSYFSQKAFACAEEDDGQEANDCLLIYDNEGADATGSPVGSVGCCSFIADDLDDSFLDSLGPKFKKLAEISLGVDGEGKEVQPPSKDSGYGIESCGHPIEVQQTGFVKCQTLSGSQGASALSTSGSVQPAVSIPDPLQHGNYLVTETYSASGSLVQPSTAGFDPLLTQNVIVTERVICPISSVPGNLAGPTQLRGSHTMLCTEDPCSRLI
GSH fluor – compound fluoresces at 488/530 nm on GSH beads | GSH beads flow cytometry, compound fluorescence 488/530 nm; hits give high values | fluorescence (KMESF) at 10 µM | actives 0.25% (n = 190,000) | AID 1776; in the data active = fluorescence above about 89;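 also: glutathione beads carrying GST-tagged Bcl family fusion proteins plus one bare bead set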
Arrestin-AP2 inh – human beta-arrestin and AP2 interaction inhibition | FITC-arrestin peptide / GST-AP2 beads, flow cytometry; AP2 beta2 appendage carries R879A mutation | inhibition, % at 10 µM | actives 0.31% (n = 340,000);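 active = inhibition above a set limit, near 3 SD of compounds lacking own fluorescence, cut at about 54% in these data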
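System: GST-AP2 R879A glutathione beads | Also added: FITC-arrestin peptide, 50 nM | Times: 12 min plus 1 h, RT | Signal: Bead flow cytometry, FITC channel | Buffer or medium: PBS with 0.05% Tween 20 and 0.1% BSA | Read-out basis: Percent drop in bead-associated FITC signal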
A number is an active result; - = inactive; ? = inconclusive; . = not tested or not shown.

SMILES | Avidin bead fluor | Pemphigus Ab inh | GSH fluor | Arrestin-AP2 inh
O=C(Nc1cccc([N+](=O)[O-])c1)c1ccc(CSc2ccccc2)cc1 | - | 80 | - | -
CSCCC(NS(=O)(=O)c1ccccc1)C(=O)OC(C)C(=O)Nc1ccc(Cl)cn1 (stereo not given) | . | - | . | -
CCOc1ccc(-n2c(-c3ccccc3)c[n+]3c2CCC3)cc1 | - | - | - | -
O=C1C=C(NCCc2cc(Br)c(O)c(Br)c2)C(=O)c2ncccc21 | . | 57.8 | . | -
CCOc1cc(NC(=O)c2ccccn2)c(OCC)cc1NC(=O)c1cccc(C)c1 | - | 74 | - | -
C=CCSc1nnc2nc3c(nn12)c1cc(C)ccc1n3CC=C | - | -30 | - | -
CCC(C)n1cnc2c(c1=O)c1nc3ccccc3nc1n2-c1ccc2c(c1)OCCO2 (stereo not given) | - | 42 | - | -
CCCc1nccn1S(=O)(=O)c1cc(OC)ccc1OC | - | - | 249 | -
C=CCNC(=O)CCCc1ccccc1 | 52 | - | - | -
CC(C)(C)c1ccc(/C=C(\C#N)C(=O)NCCN2CCOCC2)cc1 | - | - | - | -
Cc1ccc(C(=O)C(OC(=O)CCC(=O)Nc2cccc(C)c2)c2ccccc2)cc1 (stereo not given) | - | - | - | -
COc1ccc(/C(C)=N/NC(=O)CNC(=O)c2ccncc2)c(OC)c1 | . | . | . | -
O=C(OCC(=O)c1c[nH]c2ccccc12)c1ccc(OC(F)F)cc1 | . | - | . | .
Cc1cc2ncn(C(=O)N3CCCCC3)c2cc1C | - | - | - | -
Cc1cc2cc(CNC(=O)Nc3ccccc3)ccc2[nH]1 | - | 76 | - | -
CS(=O)(=O)N1CCc2cc(S(=O)(=O)Nc3ccc4c(c3)OCCO4)ccc21 | - | - | - | -
COc1ccc(C(=O)CSc2ncnc3nc[nH]c23)cc1 | - | 88 | . | -
CCOC(=O)c1[nH]c2cc3c(cc2c1CCCN1C(=O)c2ccccc2C1=O)OCCO3 | - | -29 | - | -
O=C(CN1CCN(CC(=O)c2ccccc2)CC1)c1ccccc1 | . | - | . | -
Cc1c(C)c(C)c(C(=O)CCc2cccc(NC(=O)CCC(=O)O)c2)c(C)c1C | . | - | . | -
COc1ccc(N2CCN(C(=O)NCc3ccc(OC)c(Cl)c3)CC2)cc1 | - | 44.4 | - | -
COc1cccc(C(=O)Nc2ccc(NC(=O)Cc3ccccc3)cc2)c1 | . | 92.4 | . | -
CCNC(=S)N/N=C1\C(=O)c2cccc3cccc1c23 | - | - | - | -
CC(C)Cn1c(=O)c(C(=O)N/N=C/c2cccc(F)c2)c(O)c2ccccc21 | - | - | - | -
COc1ccc(N(C(=O)Cn2nnc3ccccc32)C(C(=O)NCc2ccco2)c2ccc(C)o2)cc1 (stereo not given) | - | - | 252 | -
SMILES | Avidin bead fluor | Pemphigus Ab inh | GSH fluor | Arrestin-AP2 inh
CCC(C)n1cnc2c(c1=O)c1nc3ccccc3nc1n2Cc1ccc2c(c1)OCO2 (stereo not given) | - | . | - | .
CSc1c[n+]2c(n1C)CCC2 | 52 | - | - | -
Nc1nc(NCCO)nc(NCc2ccccc2)c1[N+](=O)[O-] | . | - | . | -
CS(=O)(=O)N1CCc2cc(S(=O)(=O)NCCNS(=O)(=O)c3ccc4c(c3)CCN4S(C)(=O)=O)ccc21 | - | 77 | - | -
Fc1ccc(Nc2nc(-c3ccncc3)nc3ccccc23)cc1 | - | 85.5 | - | -
O=C(CN1CCC(n2nnc3cc(C(F)(F)F)ccc32)CC1)N1CCc2ccccc21 | - | 81.8 | - | -
CCOc1ccc(C(=O)NCCc2ccccc2)cc1 | - | - | - | -
CCOC(=O)c1cnc(SCCc2ccccc2)nc1N | - | ? | - | -
COc1ccccc1NC(=O)NCc1nc(-c2ccc(C(F)(F)F)cc2)no1 | - | 74 | . | -
O=C(CCCN1CCC(O)(c2ccc(Br)cc2)CC1)c1ccc(F)cc1 | . | - | . | -
O=c1c2ccccc2sn1-c1ccc(Cl)cc1Cl | . | 61 | . | .
COC(=O)c1ccc(C2C(Oc3ccc(OC)cc3)C(=O)N2CCc2ccc(OC)c(OC)c2)cc1 (stereo not given) | - | 72 | - | -
CCOc1ccc(CC(=O)NNC(=S)NCCc2ccccc2)cc1 | - | 66 | - | -
COc1cc(C(=O)COC(=O)c2c(C)noc2C)cc(OC)c1OC | . | - | . | -
CC1=CCC(C(=O)O)C(C(=O)Nc2nc3ccc(S(C)(=O)=O)cc3s2)C1 (stereo not given) | - | . | 92 | -
Cc1cccc(-n2nnnc2SCC(=O)c2cc(C)n(CC3CCCO3)c2C)c1 (stereo not given) | - | . | 263 | -
CC12CCCC(CC(=O)O)(C1)NC(=O)C2 (stereo not given) | . | 64 | . | -
O=c1cc2oc3cc(O)c(O)cc3c(-c3ccccc3O)c-2cc1O | - | 74 | . | -
CCc1c(C)c2ccc(O)c(CN3CCCC3)c2oc1=O | . | - | . | -
CCc1nnc(NC(=O)c2cc(S(=O)(=O)N3CCOCC3)ccc2N2CCCCC2)s1 | 897 | - | - | -
Cc1nc2ccccn2c1-c1nnco1 | 47 | - | - | -
Cc1ccc(S(=O)(=O)N(C)C)cc1NC(=O)C(C)OC(=O)CC1CC2CCC1C2 (stereo not given) | . | - | . | .
COc1cc(S(C)=O)ccc1-c1nc2ncccc2[nH]1 (stereo not given) | . | - | . | -
COc1ccc(C(CNC(=O)c2ccc(-c3cccc(C(F)(F)F)c3)o2)N2CCOCC2)cc1 (stereo not given) | . | - | . | -
CCn1c(Cc2ccccc2)nnc1SCC(=O)Nc1ccc2c(c1)OCO2 | - | - | - | -
SMILES | Avidin bead fluor | Pemphigus Ab inh | GSH fluor | Arrestin-AP2 inh
CCCNC(=O)CCc1c(C)nc2nc(-c3cc(OC)cc(OC)c3)nn2c1C | - | . | - | -
CCCCNC(=O)CCc1c(C)nc2nc(-c3cc(OC)cc(OC)c3)nn2c1C | - | -1.6 | - | -
O=C1N[C@H]2CC=C[C@H]2Nc2ccccc21 | . | 67.6 | . | -
CCCC/C(C)=N/NC(=O)Nc1ccccc1 | - | - | - | -
CCCNC(=O)Nc1nccs1 | 57 | . | - | -
CCOc1ccc(-n2c(SCC(=O)Nc3cc(C)on3)nc3c([nH]c4ccccc43)c2=O)cc1 | - | - | - | -
O=C(N/N=C\c1ccc([N+](=O)[O-])o1)c1cncc(Br)c1 | - | - | . | -
O=C(N/N=C/c1ccccc1)c1ccc(N2CCCC2=O)cc1 | . | . | . | -
COCCn1c(SCC(=O)NCc2ccco2)nnc1C(C)C | - | - | - | -
COc1ccc(C(=O)NCC(C)NC(=O)c2ccc(OC)c(Br)c2)cc1Br (stereo not given) | . | - | . | -
Cc1ccc(N(C(=O)Cn2nnc3ccccc32)C(C(=O)NCc2ccco2)c2ccc(C)o2)cc1 (stereo not given) | - | - | - | -
CCC1CCCCN1CCCNC(=O)C1CCC(CNS(=O)(=O)c2c(C)cc(C)cc2C)CC1 (stereo not given) | . | - | . | -
O=C1C(c2ccnc3ccccc23)=C(O)c2ccccc21 | - | - | 128 | -
CC(CNC(=S)Nc1cc(F)cc(F)c1)CSc1ccc(Cl)cc1 (stereo not given) | - | - | - | -
